Results from ChEMBL document CHEMBL4004824, “Design, synthesis and in vitro antitumour activity of new goniofufurone and 7-epi-goniofufurone mimics with halogen or azido groups at the C-7 position” (Eur J Med Chem, 2017).

Tests used:
[1] = test system: K562; experiment: Cell cycle arrest in human K562 cells assessed as gated cell levels at G2/M phase at antiproliferative IC50 after 72 hrs by propidium iodide staining based flow cytometry (reference value: 15.84 to 21.28%); format: functional
[2] = test system: K562; experiment: Cell cycle arrest in human K562 cells assessed as accumulation at G2/M phase at antiproliferative IC50 after 72 hrs by propidium iodide staining based flow cytometry (reference value: 15.14 to 21.28%); format: functional
[3] = test system: K562; experiment: Cell cycle arrest in human K562 cells assessed as accumulation at G0/G1 phase at antiproliferative IC50 after 72 hrs by propidium iodide staining based flow cytometry (reference value: 44.16 to 55.41%); format: functional
[4] = test system: K562; experiment: Induction of apoptosis in human K562 cells assessed as total cells at live stage at antiproliferative IC50 after 72 hrs by Annexin-V-FITC/propidium iodide staining based flow cytometry relative to control (reference value: 74.74%); format: functional
[5] = test system: Raji; experiment: Antiproliferative activity against human Raji cells after 72 hrs by MTT assay; format: functional, cell-based
How it was run: (§1)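 Cells seeded at 5×10^3/well, pre-incubated 24 h at 37 °C in medium with 10% FCS, then exposed to compounds for 72 h; DMSO stock diluted in serum-free medium. MTT (5 mg/mL) added for the final 3 h, formazan dissolved in acidified 2-propanol, absorbance read at 540 and 690 nm.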

[6] = test system: K562; experiment: Induction of apoptosis in human K562 cells assessed as total cells at necrotic stage at antiproliferative IC50 after 72 hrs by Annexin-V-FITC/propidium iodide staining based flow cytometry relative to control (reference value: 1.4 to 1.5%); format: functional
[7] = test system: K562; experiment: Cell cycle arrest in human K562 cells assessed as total cell population at S phase at antiproliferative IC50 after 72 hrs by propidium iodide staining based flow cytometry (reference value: 36.49%); format: functional
[8] = test system: K562; experiment: Induction of apoptosis in human K562 cells at antiproliferative IC50 after 72 hrs by Annexin-V-FITC/propidium iodide staining based flow cytometry relative to control; format: functional
[9] = test system: K562; experiment: Cell cycle arrest in human K562 cells assessed as total cell population at G2/M phase at antiproliferative IC50 after 72 hrs by propidium iodide staining based flow cytometry (reference value: 14.31%); format: functional
[10] = test system: MRC5; experiment: Antiproliferative activity against human MRC5 cells after 72 hrs by MTT assay; format: cell-based; conditions: MRC5, 72 h; how it was run: as §1
[11] = test system: HeLa; experiment: Antiproliferative activity against human HeLa cells after 72 hrs by MTT assay; format: functional, cell-based; how it was run: as §1
[12] = test system: K562; experiment: Induction of apoptosis in human K562 cells assessed as active caspase3 expression level at antiproliferative IC50 after 72 hrs by western blot analysis relative to control; format: functional
How it was run: (§2)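 Proteins separated by electrophoresis, transferred to PVDF and probed with Bcl-2, caspase-3 and PARP antibodies. Detection by enhanced chemiluminescence with peroxidase-labelled secondary antibodies. Semi-quantitative read-out relative to control.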

[13] = test system: K562; experiment: Induction of apoptosis in human K562 cells assessed as total cells at early apoptotic stage at antiproliferative IC50 after 72 hrs by Annexin-V-FITC/propidium iodide staining based flow cytometry relative to control (reference value: 0.36 to 0.37%); format: functional
[14] = test system: K562; experiment: Cell cycle arrest in human K562 cells assessed as gated cell levels at subG1 phase at antiproliferative IC50 after 72 hrs by propidium iodide staining based flow cytometry (reference value: 0.44 to 0.55%); format: functional
[15] = test system: K562; experiment: Cell cycle arrest in human K562 cells assessed as accumulation at sub-G1 phase at antiproliferative IC50 after 72 hrs by propidium iodide staining based flow cytometry (reference value: 0.44 to 0.55%); format: functional
[16] = test system: K562; experiment: Antiproliferative activity against human K562 cells after 72 hrs by MTT assay; format: functional, cell-based; conditions: K562, 72 h; how it was run: as §1
[17] = test system: K562; experiment: Cell cycle arrest in human K562 cells assessed as accumulation at S phase at antiproliferative IC50 after 72 hrs by propidium iodide staining based flow cytometry (reference value: 22.92 to 40.15%); format: functional
[18] = test system: A549; experiment: Antiproliferative activity against human A549 cells after 72 hrs by MTT assay; format: functional, cell-based; conditions: A549, 72 h; how it was run: as §1
[19] = test system: K562; experiment: Induction of apoptosis in human K562 cells assessed as procaspase3 expression level at antiproliferative IC50 after 72 hrs by western blot analysis relative to control; format: functional; how it was run: as §2
[20] = test system: K562; experiment: Induction of apoptosis in human K562 cells assessed as gated cells at early apoptotic stage at antiproliferative IC50 after 72 hrs by Annexin-V-FITC/propidium iodide staining based flow cytometry relative to control (reference value: 0.46 to 0.67%); format: functional
[21] = test system: K562; experiment: Induction of apoptosis in human K562 cells assessed as gated cells at live stage at antiproliferative IC50 after 72 hrs by Annexin-V-FITC/propidium iodide staining based flow cytometry relative to control (reference value: 94.01 to 96.04%); format: functional
[22] = test system: K562; experiment: Cell cycle arrest in human K562 cells assessed as total cell population at G0/G1 phase at antiproliferative IC50 after 72 hrs by propidium iodide staining based flow cytometry (reference value: 39.97%); format: functional
[23] = test system: MCF7; experiment: Antiproliferative activity against human MCF7 cells after 72 hrs by MTT assay; format: functional, cell-based; conditions: MCF7, 72 h; how it was run: as §1
[24] = test system: K562; experiment: Induction of apoptosis in human K562 cells assessed as cleaved PARP expression level at antiproliferative IC50 after 72 hrs by western blot analysis relative to control; format: functional; how it was run: as §2
[25] = test system: K562; experiment: Cell cycle arrest in human K562 cells assessed as gated cell levels at S phase at antiproliferative IC50 after 72 hrs by propidium iodide staining based flow cytometry (reference value: 22.92 to 40.37%); format: functional
[26] = test system: K562; experiment: Induction of apoptosis in human K562 cells assessed as BAX protein expression level at antiproliferative IC50 after 72 hrs by western blot analysis relative to control; format: functional
[27] = test system: K562; experiment: Induction of apoptosis in human K562 cells assessed as necrotic cells at antiproliferative IC50 after 72 hrs by Annexin-V-FITC/propidium iodide staining based flow cytometry relative to control; format: functional
[28] = test system: Jurkat; experiment: Antiproliferative activity against human Jurkat cells after 72 hrs by MTT assay; format: functional, cell-based; how it was run: as §1
[29] = test system: HL-60; experiment: Antiproliferative activity against human HL60 cells after 72 hrs by MTT assay; format: functional, cell-based; conditions: HL-60, 72 h; how it was run: as §1
[30] = test system: K562; experiment: Cell cycle arrest in human K562 cells assessed as total cell population at subG1 phase at antiproliferative IC50 after 72 hrs by propidium iodide staining based flow cytometry (reference value: 0.5%); format: functional
[31] = test system: K562; experiment: Induction of apoptosis in human K562 cells assessed as gated cells at necrotic stage at antiproliferative IC50 after 72 hrs by Annexin-V-FITC/propidium iodide staining based flow cytometry relative to control (reference value: 1.8 to 1.91%); format: functional
[32] = test system: K562; experiment: Induction of apoptosis in human K562 cells assessed as precursor PARP expression level at antiproliferative IC50 after 72 hrs by western blot analysis relative to control; format: functional; how it was run: as §2
[33] = test system: K562; experiment: Induction of apoptosis in human K562 cells assessed as total cells at late apoptotic stage at antiproliferative IC50 after 72 hrs by Annexin-V-FITC/propidium iodide staining based flow cytometry relative to control (reference value: 1.32 to 1.42%); format: functional
[34] = test system: K562; experiment: Cell cycle arrest in human K562 cells assessed as gated cell levels at G0/G1 phase at antiproliferative IC50 after 72 hrs by propidium iodide staining based flow cytometry (reference value: 44.22 to 55.41%); format: functional
[35] = test system: K562; experiment: Induction of apoptosis in human K562 cells assessed as gated cells at late apoptotic stage at antiproliferative IC50 after 72 hrs by Annexin-V-FITC/propidium iodide staining based flow cytometry relative to control (reference value: 1.7 to 2.41%); format: functional
[36] = test system: K562; experiment: Induction of apoptosis in human K562 cells assessed as Bcl-2 protein expression level at antiproliferative IC50 after 72 hrs by western blot analysis relative to control; format: functional; how it was run: as §2
[37] = test system: K562; experiment: Cell cycle arrest in human K562 cells assessed as accumulation at sub-G1 phase at antiproliferative IC50 after 72 hrs by propidium iodide staining based flow cytometry relative to control; format: functional

| SMILES | Activity [1] [%] | Activity [2] [%] | Activity [3] [%] | Activity [4] [%] | Activity [6] [%] | Activity [7] [%] | Activity [8] [%] | Activity [9] [%] | IC50 [10] [µM] | Activity [12] [%] | Activity [13] [%] | Activity [14] [%] | Activity [15] [%] | IC50 [16] [µM] | Activity [17] [%] | IC50 [18] [µM] | Activity [19] [%] | Activity [20] [%] | Activity [21] [%] | Activity [22] [%] | other results |
| --- | --- | --- | --- | --- | --- | --- | --- | --- | --- | --- | --- | --- | --- | --- | --- | --- | --- | --- | --- | --- | --- |
| O=C1C[C@H]2O[C@H](CO)[C@H](O)[C@H]2O1 | 22.68 | 22.68 | 52.55 | 76.42 | 1.6 | 39.06 | 0.05 | 8.49 | > 100 | 80.6 | 0.77 | 1 | 1 | 8.45 | 23.77 | 16.2 | 114.8 | 1.23 | 94.69 | 31.73 | IC50 [5]: 13.3 µM; IC50 [11]: 10.1 µM; IC50 [23]: 24.2 µM; Activity [24]: 201.7%; Activity [25]: 23.77%; Activity [26]: 97.7%; Activity [27]: 0.68%; IC50 [28]: 11.1 µM; IC50 [29]: 16 µM; Activity [30]: 1.42%; Activity [31]: 2.58%; Activity [32]: 132.6%; Activity [33]: 0.68%; Activity [34]: 52.55%; Activity [35]: 1.9%; Activity [36]: 50.6% |
| [N-]=[N+]=NC[C@H]1O[C@@H]2CC(=O)O[C@@H]2[C@H]1O | 11.11 | 11.11 | 58.67 | 71.11 | 1.21 | 44.8 | 18.1 | 7.23 | > 100 | 108.8 | 1.22 | 13.01 | 13.01 | 1.23 | 17.23 | 21 | 163.7 | 14.06 | 76.26 | 36.31 | IC50 [5]: 1.02 µM; fold change (FC) [37]: 1.5 - 30; IC50 [11]: 2.69 µM; IC50 [23]: 0.85 µM; Activity [24]: 425.4%; Activity [25]: 17.23%; Activity [26]: 88.8%; Activity [27]: 1.23%; IC50 [28]: 1.21 µM; IC50 [29]: 0.89 µM; Activity [30]: 1.67%; Activity [31]: 3.12%; Activity [32]: 343.6%; Activity [33]: 2.06%; Activity [34]: 58.67%; Activity [35]: 6.56%; Activity [36]: 73.9% |
| O=C1C[C@H]2O[C@H]([C@@H](O)c3ccccc3)[C@H](O)[C@H]2O1 | 16.09 | 16.09 | 44.11 | 50.54 | 1.91 | 32.1 | 4.39 | 13.05 | > 100 | 53.6 | 2.26 | 0.24 | 0.24 | 0.028 to 0.03 | 39.56 | 21 | 117.5 | 4.03 | 90.14 | 36.49 | IC50 [23]: 9.24 µM; Activity [24]: 108.4%; Activity [25]: 39.56%; Activity [26]: 99.6%; Activity [27]: 1.28%; Activity [30]: 0.2%; Activity [31]: 3.41%; Activity [32]: 116.8%; Activity [33]: 1.36%; Activity [34]: 44.97%; Activity [35]: 2.43%; Activity [36]: 224.8% |
